Screens as filed in PubChem BioAssay.
KCNK3 block: human KCNK3 channel inhibition, primary screen; B-score at 10 µM; O14649; AID 602410; CHO-KCNK3 thallium flux, FluxOR fluorescence; active compounds read low; actives 0.84% (n = 340,000);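 active means B-score under library mean minus 4 SD, starting fluorescence ratio at most library mean plus 5 SD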;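 further: more negative B-score means stronger inhibition of thallium flux through KCNK3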
hERG rescue: compounds protecting human hERG from proarrhythmic drug block; CHO-hERG, FluxOR thallium flux, dofetilide IC70 present; Q12809; actives 0.51% (n = 310,000); activation (rescue from dofetilide block), less the hit threshold, % at 10 µM;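 active means activation above the mean of controls blocked by dofetilide plus 5 SD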;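 further: thallium influx through hERG after potassium depolarization seen as dye fluorescence rise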
KCNQ1 block: inhibitors of human KCNQ1 potassium channel | P51787 | CHO-K1 KCNQ1, FluxOR thallium flux fluorescence; active compounds read high | B-score at 10 µM | actives 1.3% (n = 310,000) | AID 2642;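 active means compounds whose thallium flux B-score, printed positive for inhibition, exceeds three library SD while starting fluorescence stays within three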;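 further: channel opened by potassium depolarization with thallium stimulus after 20 min compound exposure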
KCNK9 block: blocks the human KCNK9 two-pore domain potassium channel. Q9NPC2. HEK293 KCNK9, FluxOR thallium flux fluorescence; active compounds read low. actives 1.2% (n = 310,000). B-score at 10 µM;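 active means ratio B-score over 3 SD below the library mean, with starting fluorescence within 5 SD of its mean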;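 further: negative B-score means less thallium flux so channel inhibition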
KCNQ1 pot: potentiates or activates the human KCNQ1 potassium channel | P51787 | CHO-K1 KCNQ1, thallium flux FluxOR fluorescence; active compounds read high | B-score at 10 µM | actives 0.35% (n = 310,000) | AID 2648;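 active means fluorescence ratio B-score, a plate-corrected score, at least three library SD, with initial intensity B-score within 5 SD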
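Assay system: stable KCNQ1 CHO-K1 line; medium: assay buffer, equal DMSO in all wells; timing: 90 min dye loading and 20 min compound exposure, both at room temperature; technique: kinetic FluxOR thallium fluorescence, 10-s 1-Hz baseline, 110-s post-stimulus read; read-out basis: B score of baseline-normalized fluorescence ratio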
KCNK9 inh conf: confirmation of human KCNK9 potassium channel inhibitors; HEK293 KCNK9 cells, FluxOR thallium flux fluorescence; shares compounds with KCNK9 block; inhibition, % at 10 µM; actives 43% (n = 4,900);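 active means thallium signal inhibited by more than 5 SD of the compound-free buffer control wells, on both duplicate plates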;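 further: 0% = assay buffer control wells without compound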
Kir21 sel: mouse Kir2.1 off-target activity of KCNK9 modulators; shares compounds with KCNK9 block; Kir2.1 cells, FluxOR thallium flux fluorescence; inhibition, % at 10 µM; actives 4% (n = 4,900); AID 492993;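 active means thallium signal drop more than 5 SD beyond the mean of the no-compound control wells, seen in both duplicate plates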;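 further: signal is fluorescence rise after thallium addition divided by baseline fluorescence; plate controls were assay buffer only for no effect and full block by chlorpromazine control for full effect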
Target sequence (P35561 whole entry, looked up): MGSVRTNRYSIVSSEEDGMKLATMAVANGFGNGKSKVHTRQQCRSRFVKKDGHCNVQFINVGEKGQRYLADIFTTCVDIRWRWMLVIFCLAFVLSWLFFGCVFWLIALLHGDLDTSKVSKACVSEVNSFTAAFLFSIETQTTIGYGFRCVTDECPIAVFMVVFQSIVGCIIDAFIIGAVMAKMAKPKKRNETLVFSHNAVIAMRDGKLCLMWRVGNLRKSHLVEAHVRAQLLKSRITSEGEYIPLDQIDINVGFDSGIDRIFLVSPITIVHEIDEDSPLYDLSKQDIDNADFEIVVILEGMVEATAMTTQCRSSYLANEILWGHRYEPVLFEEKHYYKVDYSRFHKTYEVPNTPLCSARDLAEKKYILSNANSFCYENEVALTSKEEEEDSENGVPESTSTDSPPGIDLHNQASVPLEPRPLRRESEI
KCNK9 uninduced: second counter-screen for KCNK9 modulators: effect in non-induced cells; shares compounds with KCNK9 block; non-induced KCNK9-HEK293, FluxOR thallium flux; inhibition, % at 10 µM; actives 40% (n = 4,900); AID 492997;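 active means thallium signal drop beyond 5 SD of the untreated control mean, on both duplicate plates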;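 further: plate controls were buffer only IC0 wells for no effect and SID17386958 at its maximal inhibitory level for full effect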
Numbers without * were called inactive. Sampled rows, rich in hits. Any-hit rate of the full collection: about 3.1%.

Results for COc1ccc(C2(CNC(=O)c3ccccc3[N+](=O)[O-])CCOCC2)cc1 ?
KCNK3 block: inactive; hERG rescue: -4.3; KCNQ1 block: inactive; KCNK9 block: inactive; KCNQ1 pot: inactive

Results for Cc1cc(/C=c2\sc3nc4ccccc4n3c2=O)c(C)n1-c1ccc(C(=O)O)cc1 ?
KCNK3 block: inactive; hERG rescue: -31.3; KCNQ1 block: inactive; KCNK9 block: inactive; KCNQ1 pot: inactive; KCNK9 inh conf: inactive; Kir21 sel: inactive; KCNK9 uninduced: inactive

Results for COc1ccc(S(=O)(=O)N2CCCCCC2)cc1C(=O)N(C)Cc1ccc(C)cc1 ?
KCNK3 block: inactive; hERG rescue: -14.1; KCNQ1 block: inactive; KCNK9 block: inactive; KCNQ1 pot: inactive; KCNK9 inh conf: inactive; Kir21 sel: inactive; KCNK9 uninduced: inactive

What do the screens show for `CCc1cc(C(=O)N2CCCC(C(=O)c3ccc(Cl)cc3)C2)no1` (configuration not stated)?
KCNK3 block: inactive; hERG rescue: -8.2; KCNQ1 block: inactive; KCNK9 block: inactive; KCNQ1 pot: inactive; KCNK9 inh conf: inactive; Kir21 sel: inactive; KCNK9 uninduced: inactive

What do the screens show for `CCCCCCCC(=O)NNC(=O)c1c(O)c2ccccc2n(CC)c1=O`?
KCNK3 block: inactive; hERG rescue: -5.7; KCNQ1 block: inactive; KCNK9 block: inactive; KCNQ1 pot: inactive; KCNK9 inh conf: inactive; Kir21 sel: inactive; KCNK9 uninduced: inactive

How did O=c1c2sccc2nc(SCc2ccc([N+](=O)[O-])cc2)n1Cc1ccccn1 do in these assays?
KCNK3 block: inactive; hERG rescue: -11.6; KCNQ1 block: inactive; KCNK9 block: -9.57*; KCNQ1 pot: inactive; KCNK9 inh conf: 74.0%*; Kir21 sel: inactive; KCNK9 uninduced: 27.5%*

What do the screens show for `Cc1cccc(OCc2nc(-c3ccc(Br)o3)no2)c1`?
KCNK3 block: inactive; hERG rescue: -7.1; KCNQ1 block: inactive; KCNK9 block: inactive; KCNQ1 pot: inactive; KCNK9 inh conf: inactive; Kir21 sel: inactive; KCNK9 uninduced: 23.5%*

Results for C[C@H](NC(=O)OC(C)(C)C)C(=O)NCC1CCC(C(=O)N[C@@H](Cc2ccccc2)C(=O)O)CC1 (some centres not stated) ?
KCNK3 block: inactive; hERG rescue: -1.3; KCNQ1 block: inactive; KCNK9 block: inactive; KCNQ1 pot: inactive

How did Cc1cc(C)c(-c2csc(NC(=O)/C=C/c3cccs3)n2)c(C)c1 do in these assays?
KCNK3 block: inactive; hERG rescue: -5.3; KCNQ1 block: inactive; KCNK9 block: inactive; KCNQ1 pot: inactive; KCNK9 inh conf: inactive; Kir21 sel: inactive; KCNK9 uninduced: inactive

What do the screens show for `CC(=O)Nc1nc2n(n1)C(c1ccccc1)C=C(c1ccccc1)N2` (configuration not stated)?
KCNK3 block: inactive; hERG rescue: -0.8; KCNQ1 block: inactive; KCNK9 block: inactive; KCNQ1 pot: inactive

How did COc1ccc(-n2c(C)nc3c(cnn3-c3ccc(C)cc3)c2=O)cc1 do in these assays?
KCNK3 block: inactive; hERG rescue: -5.2; KCNQ1 block: inactive; KCNK9 block: inactive; KCNQ1 pot: inactive

What do the screens show for `COc1ccc(C2CC(c3cccs3)=Nc3ccccc3S2)cc1` (configuration not stated)?
KCNK3 block: inactive; hERG rescue: -2.4; KCNQ1 block: inactive; KCNK9 block: -12.1*; KCNQ1 pot: inactive; KCNK9 inh conf: 51.5%*; Kir21 sel: inactive; KCNK9 uninduced: 36.0%*

How did C/C(=N\N=c1/scc(C)n1Cc1ccco1)c1cccc([N+](=O)[O-])c1 do in these assays?
KCNK3 block: inactive; hERG rescue: -5.9; KCNQ1 block: inactive; KCNK9 block: -8.73*; KCNQ1 pot: inactive; KCNK9 inh conf: inactive; Kir21 sel: inactive; KCNK9 uninduced: inactive

Results for CCOC(=O)c1ccccc1NC(=S)N1CC(C)CC(C)C1 (configuration not stated) ?
KCNK3 block: inactive; hERG rescue: -7.2; KCNQ1 block: inactive; KCNK9 block: inactive; KCNQ1 pot: inactive; KCNK9 inh conf: inactive; Kir21 sel: inactive; KCNK9 uninduced: inactive

What do the screens show for `Cc1ccc(OCCn2c(=S)[nH]c3ccccc32)c(C(C)C)c1`?
KCNK3 block: inactive; hERG rescue: -9.8; KCNQ1 block: inactive; KCNK9 block: inactive; KCNQ1 pot: inactive; KCNK9 inh conf: inactive; Kir21 sel: 41.5%*; KCNK9 uninduced: inactive
